# According to ChEMBL document CHEMBL4330094, “Potent Metabolic Sialylation Inhibitors Based on C-5-Modified Fluorinated Sialic Acids” (J Med Chem, 2019):
# Activity calls are given as the source filed them. No cut-off for these calls is given here.
# Test system: B16-F10
# Experiment: Effect on total cell surface glycosylation in mouse B16F10 cells assessed as inhibition of biotinylated PHA-L lectin binding at 102.4 uM after 3 days by flow cytometry
# Assay type: cell-based
# Settings: b16-f10, 72 h
# Summary of the method: (§1)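 B16-F10 cells were exposed 3 days to 102.4 µM compound or DMSO. Staining used biotinylated lectins (AAL 5, PNA 5, GSL-I 1, LCA 1, PHA-L 1, PSA 1, SJA 1, WGA 1 µg/ml) in carbo-free blocking buffer with 1 mM CaCl and 1 mM MgCl for 45-60 min at 4 °C, then streptavidin-PE for 20 min at 4 °C. Flow cytometry read-out was MFI, mean ± SEM from two independent experiments.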
row,SMILES,Activity
1,COC(=O)C1(OC(C)=O)O[C@@H]([C@H](OC(C)=O)[C@@H](COC(C)=O)OC(C)=O)[C@H](NC(=O)CN=[N+]=[N-])[C@@H](OC(C)=O)[C@H]1F (some centres undefined),Non-Toxic

# Test system: B16-F10
# Experiment: Effect on total cell surface glycosylation in mouse B16F10 cells assessed as inhibition of biotinylated SJA-lectin binding at 102.4 uM after 3 days by flow cytometry
# Assay type: cell-based
# Settings: b16-f10, 72 h
# Summary of the method: as §1
row,SMILES,Activity
1,COC(=O)C1(OC(C)=O)O[C@@H]([C@H](OC(C)=O)[C@@H](COC(C)=O)OC(C)=O)[C@H](NC(=O)CN=[N+]=[N-])[C@@H](OC(C)=O)[C@H]1F (some centres undefined),Non-Toxic

# Test system: B16-F10
# Experiment: Effect on total cell surface glycosylation in mouse B16F10 cells assessed as inhibition of biotinylated AAL-lectin binding at 102.4 uM after 3 days by flow cytometry
# Assay type: cell-based
# Settings: b16-f10, 72 h
# Summary of the method: as §1
row,SMILES,Activity
1,COC(=O)C1(OC(C)=O)O[C@@H]([C@H](OC(C)=O)[C@@H](COC(C)=O)OC(C)=O)[C@H](NC(=O)CN=[N+]=[N-])[C@@H](OC(C)=O)[C@H]1F (some centres undefined),Non-Toxic

# Test system: B16-F10
# Experiment: Effect on total cell surface glycosylation in mouse B16F10 cells assessed as inhibition of biotinylated LCA-lectin binding at 102.4 uM after 3 days by flow cytometry
# Assay type: cell-based
# Settings: b16-f10, 72 h
# Summary of the method: as §1
row,SMILES,Activity
1,COC(=O)C1(OC(C)=O)O[C@@H]([C@H](OC(C)=O)[C@@H](COC(C)=O)OC(C)=O)[C@H](NC(=O)CN=[N+]=[N-])[C@@H](OC(C)=O)[C@H]1F (some centres undefined),Non-Toxic

# Test system: B16-F10
# Experiment: Effect on total cell surface glycosylation in mouse B16F10 cells assessed as inhibition of biotinylated GSL1-lectin binding at 102.4 uM after 3 days by flow cytometry
# Assay type: cell-based
# Settings: b16-f10, 72 h
# Summary of the method: as §1
row,SMILES,Activity
1,COC(=O)C1(OC(C)=O)O[C@@H]([C@H](OC(C)=O)[C@@H](COC(C)=O)OC(C)=O)[C@H](NC(=O)CN=[N+]=[N-])[C@@H](OC(C)=O)[C@H]1F (some centres undefined),Non-Toxic

# Test system: B16-F10
# Experiment: Inhibition of sialyltransferase in mouse B16-F10 cells assessed as recovery time for sialylation at 25.6 uM pretreated for 3 days followed by washing and re-seeding and measured after 6 days by biotinylated MAL2 lectin-based flow cytometry
# Assay type: cell-based
# Settings: not given
# Summary of the method: (§2)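 B16-F10 cells were pretreated 3 days with 25.6 or 51.2 µM compound or DMSO, washed, reseeded, and sampled daily for 6 days. They were stained with biotinylated MALII (5 µg/ml, 45-60 min, 4 °C) plus streptavidin-PE. Flow cytometry MFI was normalized to control as % lectin binding.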
row,SMILES,sialylation recovery time
1,COC(=O)C1(OC(C)=O)O[C@@H]([C@H](OC(C)=O)[C@@H](COC(C)=O)OC(C)=O)[C@H](NC(=O)CN=[N+]=[N-])[C@@H](OC(C)=O)[C@H]1F (some centres undefined),Active

# Test system: not listed separately
# Experiment: Inhibition of sialyltransferase in mouse B16F10 cells assessed as decrease in lectin binding after 3 days by biotinylated MAL2 lectin and streptavidin-PE based flow cytometry
# Assay type: cell-based
# Settings: not given
# Summary of the method: (§3)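 Each cell line was incubated 3 days with increasing compound concentrations or equivalent DMSO. Cells were stained with biotinylated MALII (5 µg/ml) in carbo-free blocking buffer with 1 mM CaCl/MgCl for 45-60 min at 4 °C, washed in PBS/1% BSA/0.02% azide, then stained with streptavidin-PE for 20 min at 4 °C. For flow cytometry, MFI was normalized to control as % lectin binding.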
row,EC50,SMILES
1,19.9 µM,COC(=O)C1(OC(C)=O)O[C@@H]([C@H](OC(C)=O)[C@@H](COC(C)=O)OC(C)=O)[C@H](NC(=O)CN=[N+]=[N-])[C@@H](OC(C)=O)[C@H]1F (some centres undefined)

# Test system: not listed separately
# Experiment: Inhibition of sialyltransferase in mouse EL4 cells assessed as decrease in lectin binding after 3 days by biotinylated MAL2 lectin and streptavidin-PE based flow cytometry
# Assay type: cell-based
# Settings: not given
# Summary of the method: as §3
row,EC50,SMILES
1,> 102 µM,COC(=O)C1(OC(C)=O)O[C@@H]([C@H](OC(C)=O)[C@@H](COC(C)=O)OC(C)=O)[C@H](NC(=O)CN=[N+]=[N-])[C@@H](OC(C)=O)[C@H]1F (some centres undefined)

# Test system: B16-F10
# Experiment: Effect on total cell surface glycosylation in mouse B16F10 cells assessed as inhibition of biotinylated PSA-lectin binding at 102.4 uM after 3 days by flow cytometry
# Assay type: cell-based
# Settings: b16-f10, 72 h
# Summary of the method: as §1
row,SMILES,Activity
1,COC(=O)C1(OC(C)=O)O[C@@H]([C@H](OC(C)=O)[C@@H](COC(C)=O)OC(C)=O)[C@H](NC(=O)CN=[N+]=[N-])[C@@H](OC(C)=O)[C@H]1F (some centres undefined),Non-Toxic

# Test system: not listed separately
# Experiment: Inhibition of sialyltransferase in HEK293 cells assessed as decrease in lectin binding after 3 days by biotinylated MAL2 lectin and streptavidin-PE based flow cytometry
# Assay type: cell-based, Homo sapiens
# Settings: not given
# Summary of the method: as §3
row,EC50,SMILES
1,45.6 µM,COC(=O)C1(OC(C)=O)O[C@@H]([C@H](OC(C)=O)[C@@H](COC(C)=O)OC(C)=O)[C@H](NC(=O)CN=[N+]=[N-])[C@@H](OC(C)=O)[C@H]1F (some centres undefined)

# Test system: B16-F10
# Experiment: Relative inhibitory potency, ratio of SiaFAc to compound EC50 for inhibition of sialyltransferase in mouse B16-F10 cells
# Assay type: cell-based
# Settings: not given
row,SMILES,Ratio EC50
1,COC(=O)C1(OC(C)=O)O[C@@H]([C@H](OC(C)=O)[C@@H](COC(C)=O)OC(C)=O)[C@H](NC(=O)CN=[N+]=[N-])[C@@H](OC(C)=O)[C@H]1F (some centres undefined),1

# Test system: B16-F10
# Experiment: Inhibition of sialyltransferase in mouse B16-F10 cells assessed as recovery time for sialylation at 51.2 uM pretreated for 3 days followed by washing and re-seeding and measured after 6 days by biotinylated MAL2 lectin-based flow cytometry
# Assay type: cell-based
# Settings: not given
# Summary of the method: as §2
row,SMILES,TIME
1,COC(=O)C1(OC(C)=O)O[C@@H]([C@H](OC(C)=O)[C@@H](COC(C)=O)OC(C)=O)[C@H](NC(=O)CN=[N+]=[N-])[C@@H](OC(C)=O)[C@H]1F (some centres undefined),48 to 72 h

# Test system: not listed separately
# Experiment: Inhibition of sialyltransferase in human THP1 cells assessed as decrease in lectin binding after 3 days by biotinylated MAL2 lectin and streptavidin-PE based flow cytometry
# Assay type: cell-based
# Settings: not given
# Summary of the method: as §3
row,EC50,SMILES
1,10.9 µM,COC(=O)C1(OC(C)=O)O[C@@H]([C@H](OC(C)=O)[C@@H](COC(C)=O)OC(C)=O)[C@H](NC(=O)CN=[N+]=[N-])[C@@H](OC(C)=O)[C@H]1F (some centres undefined)

# Test system: B16-F10
# Experiment: Effect on total cell surface glycosylation in mouse B16F10 cells assessed as inhibition of biotinylated WGA-lectin binding at 102.4 uM after 3 days by flow cytometry
# Assay type: cell-based
# Settings: b16-f10, 72 h
# Summary of the method: as §1
row,SMILES,Activity
1,COC(=O)C1(OC(C)=O)O[C@@H]([C@H](OC(C)=O)[C@@H](COC(C)=O)OC(C)=O)[C@H](NC(=O)CN=[N+]=[N-])[C@@H](OC(C)=O)[C@H]1F (some centres undefined),Non-Toxic

# Test system: B16-F10
# Experiment: Cytotoxicity against mouse B16F10 cells assessed as reduction in metabolic activity at 204.8 uM after 3 days by MTT assay
# Assay type: ADME, cell-based
# Settings: b16-f10, 72 h
row,SMILES,Activity
1,COC(=O)C1(OC(C)=O)O[C@@H]([C@H](OC(C)=O)[C@@H](COC(C)=O)OC(C)=O)[C@H](NC(=O)CN=[N+]=[N-])[C@@H](OC(C)=O)[C@H]1F (some centres undefined),Non-Toxic

# Test system: not listed separately
# Experiment: Inhibition of sialyltransferase in mouse 9464D cells assessed as decrease in lectin binding after 3 days by biotinylated MAL2 lectin and streptavidin-PE based flow cytometry
# Assay type: cell-based
# Settings: not given
# Summary of the method: as §3
row,EC50,SMILES
1,> 102 µM,COC(=O)C1(OC(C)=O)O[C@@H]([C@H](OC(C)=O)[C@@H](COC(C)=O)OC(C)=O)[C@H](NC(=O)CN=[N+]=[N-])[C@@H](OC(C)=O)[C@H]1F (some centres undefined)

# Test system: not listed separately
# Experiment: Inhibition of sialyltransferase in human HeLa cells assessed as decrease in lectin binding after 3 days by biotinylated MAL2 lectin and streptavidin-PE based flow cytometry
# Assay type: cell-based
# Settings: not given
# Summary of the method: as §3
row,EC50,SMILES
1,80.6 µM,COC(=O)C1(OC(C)=O)O[C@@H]([C@H](OC(C)=O)[C@@H](COC(C)=O)OC(C)=O)[C@H](NC(=O)CN=[N+]=[N-])[C@@H](OC(C)=O)[C@H]1F (some centres undefined)

# Test system: B16-F10
# Experiment: Effect on total cell surface glycosylation in mouse B16F10 cells assessed as inhibition of biotinylated PNA lectin binding at 102.4 uM after 3 days by flow cytometry
# Assay type: cell-based
# Settings: b16-f10, 72 h
# Summary of the method: as §1
row,SMILES,Activity
1,COC(=O)C1(OC(C)=O)O[C@@H]([C@H](OC(C)=O)[C@@H](COC(C)=O)OC(C)=O)[C@H](NC(=O)CN=[N+]=[N-])[C@@H](OC(C)=O)[C@H]1F (some centres undefined),Non-Toxic

# Test system: B16-F10
# Experiment: Cytotoxicity against mouse B16F10 cells assessed as reduction in metabolic activity at <51.2 uM after 3 days by MTT assay
# Assay type: ADME, cell-based
# Settings: b16-f10, 72 h
row,SMILES,Activity
1,COC(=O)C1(OC(C)=O)O[C@@H]([C@H](OC(C)=O)[C@@H](COC(C)=O)OC(C)=O)[C@H](NC(=O)CN=[N+]=[N-])[C@@H](OC(C)=O)[C@H]1F (some centres undefined),Non-Toxic
